Source: ChEMBL document CHEMBL4715738, “In Vitro Antibacterial Activity of Curcumin-Polymyxin B Combinations against Multidrug-Resistant Bacteria Associated with Traumatic Wound Infections” (J Nat Prod, 2016)
In brackets after ≈: the same amount, converted by molar mass. Activity calls are given as the source filed them.

Experiments:
Streptococcus pyogenes [1] = assay: Antibacterial activity against Streptococcus pyogenes SPY1 assessed as reduction in bacterial growth incubated for 24 hrs; format: functional
Enterococcus faecium [2] = assay: Antibacterial activity against vancomycin-resistant Enterococcus faecium OEF42 assessed as reduction in bacterial growth incubated for 24 hrs; format: functional
Pseudomonas aeruginosa [3] = assay: Antibacterial activity against Pseudomonas aeruginosa ATCC 27853 assessed as reduction in bacterial growth incubated for 24 hrs in presence of curcumin; format: functional
Acinetobacter baumannii [4] = assay: Antibacterial activity against Acinetobacter baumannii AB14 harboring OXA-23 clone 1 assessed as reduction in bacterial growth incubated for 24 hrs; format: functional
Streptococcus pyogenes [5] = assay: Antibacterial activity against Streptococcus pyogenes SPY3 assessed as reduction in bacterial growth incubated for 24 hrs; format: functional
Streptococcus pyogenes [6] = assay: Antibacterial activity against Streptococcus pyogenes SPY2 assessed as reduction in bacterial growth incubated for 24 hrs; format: functional
Staphylococcus aureus [7] = assay: Antibacterial activity against methicillin-resistant Staphylococcus aureus NCTC 12493 assessed as reduction in bacterial growth incubated for 24 hrs in presence of curcumin; format: functional
Pseudomonas aeruginosa [8] = assay: Antibacterial activity against Pseudomonas aeruginosa PA30 harboring VIM-2 assessed as reduction in bacterial growth incubated for 24 hrs; format: functional
Staphylococcus aureus [9] = assay: Antibacterial activity against methicillin-resistant Staphylococcus aureus NCTC 12493 assessed as reduction in colony formation at MIC measured up to 24 hrs by time kill assay; format: functional, organism-based; conditions: time hrs <=24
How it was run: (§1)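 Time-kill in 10 mL Mueller-Hinton 2 broth, 37 °C with continuous agitation, 24 h. Inoculum was a 1/1000 dilution of a 16 h overnight culture, about 10^6 CFU/mL. Single agents at 1× MIC; combination at 1× MIC polymyxin B plus 0.5× MIC curcumin. Samples at 0, 2, 4, 6 and 24 h were serially diluted and plated on IsoSensitest agar for CFU/mL.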

Escherichia coli [10] = assay: Antibacterial activity against Escherichia coli NCTC 12241 assessed as reduction in bacterial growth incubated for 24 hrs; format: functional
Staphylococcus aureus [11] = assay: Synergistic antibacterial activity against methicillin-resistant Staphylococcus aureus NCTC 12493 assessed as fractional inhibitory concentration index measured after 24 hrs in presence of curcumin by checkerboard assay; format: functional
How it was run: (§2)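 FICI was derived from checkerboard MICs. Synergy was defined as FICI ≤ 0.5 and additive as FICI > 0.5−4.0. Where an MIC was not reached, the dilution above the maximum dose was used in the FICI calculation. Experiments were run in triplicate and reported as means.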

Enterococcus faecium [12] = assay: Antibacterial activity against vancomycin-resistant Enterococcus faecium OEF65 assessed as reduction in bacterial growth incubated for 24 hrs; format: functional
[13] = test system: Stenotrophomonas maltophilia; assay: Antibacterial activity against Stenotrophomonas maltophilia SMS01 assessed as reduction in bacterial growth incubated for 24 hrs; format: functional
Acinetobacter baumannii [14] = assay: Antibacterial activity against Acinetobacter baumannii AB12 harboring OXA-23 assessed as reduction in bacterial growth incubated for 24 hrs; format: functional
Streptococcus pyogenes [15] = assay: Antibacterial activity against Streptococcus pyogenes SPY1 assessed as reduction in bacterial growth incubated for 24 hrs in presence of curcumin; format: functional
Acinetobacter baumannii [16] = assay: Antibacterial activity against Acinetobacter baumannii NCTC 19606 assessed as reduction in bacterial growth incubated for 24 hrs; format: functional
Staphylococcus aureus [17] = assay: Antibacterial activity against vancomycin-intermediate resistant Staphylococcus aureus Mu50 assessed as reduction in bacterial growth incubated for 24 hrs; format: functional
Pseudomonas aeruginosa [18] = assay: Antibacterial activity against Pseudomonas aeruginosa PA30 harboring VIM-2 assessed as reduction in bacterial growth incubated for 24 hrs in presence of curcumin; format: functional
Pseudomonas aeruginosa [19] = assay: Antibacterial activity against Pseudomonas aeruginosa PA14 assessed as reduction in bacterial growth incubated for 24 hrs; format: functional
Escherichia coli [20] = assay: Antibacterial activity against Escherichia coli EC204 harboring NDM-1 assessed as reduction in bacterial growth incubated for 24 hrs; format: functional
[21] = test system: Stenotrophomonas maltophilia; assay: Antibacterial activity against Stenotrophomonas maltophilia SMB07 assessed as reduction in bacterial growth incubated for 24 hrs; format: functional
Pseudomonas aeruginosa [22] = assay: Antibacterial activity against Pseudomonas aeruginosa ATCC 27853 assessed as reduction in bacterial growth incubated for 24 hrs; format: functional
Acinetobacter baumannii [23] = assay: Antibacterial activity against Acinetobacter baumannii AB16 harboring OXA-23 clone 2 assessed as reduction in bacterial growth incubated for 24 hrs; format: functional
Escherichia coli [24] = assay: Antibacterial activity against Escherichia coli EC2 harboring CTX-M-15 assessed as reduction in bacterial growth incubated for 24 hrs; format: functional
[25] = test system: Stenotrophomonas maltophilia; assay: Antibacterial activity against Stenotrophomonas maltophilia NCTC 10258 assessed as reduction in bacterial growth incubated for 24 hrs; format: functional
Staphylococcus aureus [26] = assay: Antibacterial activity against Staphylococcus aureus ATCC 25923 assessed as reduction in bacterial growth incubated for 24 hrs; format: functional
Escherichia coli [27] = assay: Synergistic antibacterial activity against Escherichia coli EC204 harboring NDM-1 assessed as fractional inhibitory concentration index measured after 24 hrs in presence of curcumin by checkerboard assay; format: functional; how it was run: as §2
Enterococcus faecalis = assay: Antibacterial activity against Enterococcus faecalis ATCC 29212 assessed as reduction in bacterial growth incubated for 24 hrs; conditions: ATCC 29212, 24 h
Pseudomonas aeruginosa [28] = assay: Antibacterial activity against Pseudomonas aeruginosa PAO1 assessed as reduction in bacterial growth incubated for 24 hrs; format: functional
Staphylococcus aureus [29] = assay: Antibacterial activity against methicillin-resistant Staphylococcus aureus NCTC 12493 assessed as reduction in bacterial growth incubated for 24 hrs; format: functional
[30] = test system: Stenotrophomonas maltophilia; assay: Antibacterial activity against Stenotrophomonas maltophilia NCTC 10258 assessed as reduction in bacterial colony formation at 0.5 fold MIC measured after 24 hrs by time kill assay; format: functional, organism-based
How it was run: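 Time-kill in Mueller-Hinton 2 broth. Inoculum was a 1/1000 dilution of a 16 h overnight culture, about 10^6 CFU/mL, 10 mL per tube. Arms were each agent alone at ×1 MIC, or the combination at ×1 MIC plus ×0.5 MIC partner. Incubated at 37 °C with continuous agitation for 24 h. Samples taken at 0, 2, 4, 6 and 24 h, serially diluted and plated on IsoSensitest agar for CFU counts.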

Acinetobacter baumannii [31] = assay: Antibacterial activity against Acinetobacter baumannii AB16 harboring OXA-23 clone 2 assessed as reduction in bacterial growth incubated for 24 hrs in presence of polymyxin B; format: functional
Acinetobacter baumannii [32] = assay: Bactericidal activity against Acinetobacter baumannii NCTC 19606 assessed as bacterial cell death at 0.5 fold MIC measured after 4 to 6 hrs in presence of polymyxin B at MIC by time kill assay relative to control; format: functional; conditions: time 4-6 hrs; how it was run: as §1
[33] = test system: Stenotrophomonas maltophilia; assay: Potentiation of polymyxin B-induced antibacterial activity against Stenotrophomonas maltophilia SMB07 assessed as fold reduction in polymyxin B MIC measured after 24 hrs in presence of polymyxin B by checkerboard assay; format: functional
Escherichia coli [34] = assay: Antibacterial activity against Escherichia coli EC204 harboring NDM-1 assessed as reduction in bacterial growth incubated for 24 hrs in presence of polymyxin B; format: functional
Pseudomonas aeruginosa [35] = assay: Antibacterial activity against Pseudomonas aeruginosa PAO1 assessed as reduction in bacterial growth incubated for 24 hrs in presence of polymyxin B; format: functional
Pseudomonas aeruginosa [36] = assay: Potentiation of polymyxin B-induced antibacterial activity against Pseudomonas aeruginosa ATCC 27853 assessed as fold reduction in polymyxin B MIC measured after 24 hrs in presence of polymyxin B by checkerboard assay; format: functional

| SMILES | MIC (Streptococcus pyogenes [1]) [µM] | MIC (Enterococcus faecium [2]) [µM] | MIC (Acinetobacter baumannii [4]) [µM] | MIC (Streptococcus pyogenes [5]) [µM] | MIC (Streptococcus pyogenes [6]) [µM] | MIC (Pseudomonas aeruginosa [8]) [µM] | MIC (Escherichia coli [10]) [µM] | MIC (Enterococcus faecium [12]) [µM] | MIC [13] [µM] | MIC (Acinetobacter baumannii [14]) [µM] | MIC (Acinetobacter baumannii [16]) [µM] | MIC (Staphylococcus aureus [17]) [µM] | MIC (Pseudomonas aeruginosa [19]) [µM] | MIC (Escherichia coli [20]) [µM] | MIC [21] [µM] | MIC (Pseudomonas aeruginosa [22]) [µM] | MIC (Acinetobacter baumannii [23]) [µM] | MIC (Escherichia coli [24]) [µM] | MIC [25] [µM] | MIC (Staphylococcus aureus [26]) [µM] | further results |
| --- | --- | --- | --- | --- | --- | --- | --- | --- | --- | --- | --- | --- | --- | --- | --- | --- | --- | --- | --- | --- | --- |
| CC[C@H](C)CCCCC(=O)N[C@@H](CCN)C(=O)N[C@H](C(=O)N[C@@H](CCN)C(=O)N[C@H]1CCNC(=O)[C@H]([C@@H](C)O)NC(=O)[C@H](CCN)NC(=O)[C@H](CCN)NC(=O)[C@H](CC(C)C)NC(=O)[C@@H](Cc2ccccc2)NC(=O)[C@H](CCN)NC1=O)[C@@H](C)O.O=S(=O)(O)O | 6.1 | 98 | 0.096 | 3.1 | 12.3 | 0.39 | 0.048 | 49 | 6.1 | 0.19 | 0.19 | 98 | 0.78 | 0.096 | 1.5 | 0.39 | 0.19 | 0.096 | 1.5 | 98 | MIC (Pseudomonas aeruginosa [3]): 0.006 µM; MIC (Staphylococcus aureus [7]): 0.79 µM; Activity (Staphylococcus aureus [9]): inactive; fractional inhibitory concentration index (FICI) (Staphylococcus aureus [11]): 0.031; MIC (Streptococcus pyogenes [15]): 0.19 µM; MIC (Pseudomonas aeruginosa [18]): 0.19 µM; fractional inhibitory concentration index (FICI) (Escherichia coli [27]): 0.313; MIC (Enterococcus faecalis): 98 µM; MIC (Pseudomonas aeruginosa [28]): 0.78 µM; MIC (Staphylococcus aureus [29]): 98 µM |
| COc1cc(/C=C/C(=O)CC(=O)/C=C/c2ccc(O)c(OC)c2)ccc1O [CURCUMIN] | 350 (≈ 129 µg/mL) | 350 (≈ 129 µg/mL) | 1390 (≈ 512 µg/mL) | 174 (≈ 64.1 µg/mL) | 174 (≈ 64.1 µg/mL) | 2780 (≈ 1020 µg/mL) | 2780 (≈ 1020 µg/mL) | 174 (≈ 64.1 µg/mL) | 2780 (≈ 1020 µg/mL) | 2780 (≈ 1020 µg/mL) | 2780 (≈ 1020 µg/mL) | 2780 (≈ 1020 µg/mL) | 1390 (≈ 512 µg/mL) | 2780 (≈ 1020 µg/mL) | 2780 (≈ 1020 µg/mL) | 1390 (≈ 512 µg/mL) | 2780 (≈ 1020 µg/mL) | 2780 (≈ 1020 µg/mL) | 2780 (≈ 1020 µg/mL) | 2780 (≈ 1020 µg/mL) | Activity [30]: inactive; MIC (Acinetobacter baumannii [31]): 22 µM; Activity (Acinetobacter baumannii [32]): 100%; fold change (FC) [33]: 3; MIC (Escherichia coli [34]): 174 µM; MIC (Pseudomonas aeruginosa [35]): 43 µM; fold change (FC) (Pseudomonas aeruginosa [36]): 3; MIC (Enterococcus faecalis): 350 µM (≈ 129 µg/mL); MIC (Pseudomonas aeruginosa [28]): 1390 µM (≈ 512 µg/mL); MIC (Staphylococcus aureus [29]): 2780 µM (≈ 1020 µg/mL) |
